Compound activity: PubChem, The Scripps Research Institute Molecular Screening Center
Most compounds without a hit are left out; they make up all but 1.8% or so of the library.
LEDGF integ inh: blockers of LEDGF/p75-dependent integrase strand transfer – biochemical, TR-FRET, high throughput, primary screen; 0.64% of 370,000 active; AID 743269, 2014; TR-FRET IN-LEDGF/p75 DNA integration, Eu/Cy5; inhibition, % at 3.7 µM;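 active means inhibition above the screen-wide mean plus 3 SD, cut at about 13% in these data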;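 further: signal is the Cy5 over europium emission ratio at 671 and 618 nm; 0% = plate median of compound wells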
core dimer inh: inhibitors of HCV core protein dimerization, primary screen, biochemical, TR-FRET, high-throughput; TR-FRET GST/Flag-core106 dimerization, 1536-well; inhibition, % at 5 µM; 0.33% of 300,000 active;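 active means inhibition above the mean of all tested compounds plus 3 SD, set per screening campaign, cut at about 45% in these data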
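System: GST/Flag-tagged HCV core106 proteins. Incubation: compound-protein-antibody incubation 4 h at 22.5 °C. Technique: HTRF with 340 nm excitation, 617/671 nm emission. Medium: KF-containing HEPES buffer, pH 7.45, DTT, CHAPS, BSA. Read-out: inhibition (%) from 671 over 617 nm ratio. Also added: Eu(K)-anti-GST 90 ng/mL plus XL665-anti-Flag 1 µg/mL.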
UHRF1 MBD2 ctr: UHRF1 methylated DNA binding inhibitors, primary screen, counter-screen for MBD2 inhibitor project, biochemical, TR-FRET, human UHRF1, single concentration | E3 ubiquitin-protein ligase UHRF1 (Homo sapiens), Q96T88 | UHRF1 binding to methylated oligo | inhibition, % at 4.4 µM | 0.75% of 370,000 active | AID 687016, 2013;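 further: UHRF1 SRA domain binding a hemimethylated CpG hairpin DNA probe; 0% = median of test compound wells and 100% = reference inhibitor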
TDP2 absorb: human TDP2 enzyme inhibitors, primary screen, biochemical, epi absorbance, recombinant enzyme; AID 720702, 2013; T5PNP hydrolysis, p-nitrophenol absorbance 415 nm; 0.34% of 370,000 active; inhibition, % at 12.8 µM;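 active means inhibition above the mean of all tested compounds plus 3 SD, set per campaign, cut at about 25% in these data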;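 further: 0% = DMSO with enzyme and 100% = buffer with substrate but no TDP2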
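System – recombinant human TDP2 · Amount – 120 nM TDP2 per well · Buffer or medium – Mg2+-containing Tris-HCl buffer, pH 7.5 · Reagent – T5PNP substrate, 5 mM · Dosing – 12.8 µM single point, 1% DMSO · Incubation – 2 h at 37 °C · Measured by – epi absorbance · Read-out basis – percent inhibition · Benchmarks – high control without enzyme, low control DMSO plus TDP2 · Repeats – singlicate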
MBD2 inh: inhibitors of MBD2 binding to methylated DNA, primary screen, biochemical, TR-FRET, DNA-binding domain, human; MBD2 binding to methylated oligonucleotide; Methyl-CpG-binding domain protein 2 (Homo sapiens), Q9UBB5; 0.31% of 370,000 active; inhibition, % at 4.4 µM; in the data active means inhibition above about 13%
Target sequence (Q9UBB5 whole entry, looked up, the tested form may be a part): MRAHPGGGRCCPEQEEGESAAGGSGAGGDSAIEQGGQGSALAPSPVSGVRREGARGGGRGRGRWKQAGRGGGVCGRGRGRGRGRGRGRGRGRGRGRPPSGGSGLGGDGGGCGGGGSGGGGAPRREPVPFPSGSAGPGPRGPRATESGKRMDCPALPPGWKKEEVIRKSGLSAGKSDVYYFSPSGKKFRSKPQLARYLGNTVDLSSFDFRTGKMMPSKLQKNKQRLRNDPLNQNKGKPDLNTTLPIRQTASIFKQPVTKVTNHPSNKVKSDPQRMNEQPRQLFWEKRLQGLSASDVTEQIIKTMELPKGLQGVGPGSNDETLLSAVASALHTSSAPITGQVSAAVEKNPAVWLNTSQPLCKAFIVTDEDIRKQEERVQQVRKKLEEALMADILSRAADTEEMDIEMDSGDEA
UHRF1 ctr MBD2: UHRF1 methylated DNA binding inhibitors, counter-screen for MBD2 inhibitor project, biochemical, TR-FRET, human UHRF1; UHRF1 binding to methylated oligonucleotide; 25% of 1,000 active; inhibition, % at 4.4 µM; shares compounds with MBD2 inh;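 further: UHRF1 SRA domain binding a labeled hemimethylated CpG hairpin DNA; 0% = vehicle only and 100% = reference inhibitor with vehicle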
MBD2 DBD conf: inhibitors of MBD2 binding to methylated DNA, confirmation, biochemical, TR-FRET, DNA-binding domain, human. AID 720531, 2013. TR-FRET MBD2-DBD binding to methylated oligonucleotide. inhibition, % at 4.4 µM. shares compounds with MBD2 inh. 26% of 1,000 active; in the data active means inhibition above about 14%
Numbers without * were called inactive. Unless noted, no stated cut-off is given here; in the data, active means inhibition above about 21%; inactive means the rest.

How did C=CCN1C(=O)[C@@H](CC(=O)NCCCN2CCCC2=O)[C@]2(C(=O)OC)CCCCC=C12 do in these assays?
LEDGF integ inh: 5.1; UHRF1 MBD2 ctr: 4.2; TDP2 absorb: -3.6; MBD2 inh: -0.8

How did O=C(N=Nc1c(O)n(Cc2ccccc2)c2ccccc12)c1ccc(O)cc1 do in these assays?
LEDGF integ inh: 2.8; core dimer inh: 13.0; UHRF1 MBD2 ctr: 2.4; TDP2 absorb: -9.4; MBD2 inh: 41.4*; UHRF1 ctr MBD2: 4.1; MBD2 DBD conf: 0.1

How did Cc1ccc(C(=O)Nc2nc(-c3ccco3)c(-c3ccco3)s2)o1 do in these assays?
LEDGF integ inh: 85.0*; UHRF1 MBD2 ctr: 87.8*; TDP2 absorb: 12.2; MBD2 inh: 39.7*; UHRF1 ctr MBD2: 12.3; MBD2 DBD conf: 7.6

How did CCc1nnc(/N=C/c2c(O)n(-c3ccc(Cl)cn3)c(=O)c3ccccc23)s1 do in these assays?
LEDGF integ inh: -2.4; core dimer inh: -16.0; UHRF1 MBD2 ctr: -0.8; TDP2 absorb: 7.9; MBD2 inh: -2.4

How did C/C(=N\NC(=O)C1CCCN(S(=O)(=O)c2ccccc2)C1)c1ccccn1 (configuration not stated) do in these assays?
LEDGF integ inh: -2.0; core dimer inh: -9.2; UHRF1 MBD2 ctr: -1.9; TDP2 absorb: -5.2; MBD2 inh: 15.9*; UHRF1 ctr MBD2: 6.0; MBD2 DBD conf: 6.7

How did Cc1cc(NS(=O)(=O)c2ccc(NC(=O)CSc3nnc(-c4ccc(Cl)cc4)n3Cc3ccco3)cc2)nc(C)n1 do in these assays?
LEDGF integ inh: 4.9; UHRF1 MBD2 ctr: -3.9; TDP2 absorb: 3.5; MBD2 inh: -7.6

What do the screens show for `COc1ccc2c(c1)CO[C@H]([C@H](O)CO)[C@H]2/C=C/c1ccccc1`?
LEDGF integ inh: -1.6; UHRF1 MBD2 ctr: 2.1; TDP2 absorb: 3.8; MBD2 inh: 3.8

What do the screens show for `COc1ccc(Cc2c[nH]c(=O)[nH]c2=O)cc1`?
LEDGF integ inh: 6.2; core dimer inh: -2.1; UHRF1 MBD2 ctr: 23.6*; TDP2 absorb: -6.1; MBD2 inh: 16.1*; UHRF1 ctr MBD2: 2.2; MBD2 DBD conf: 5.0

How did COC(=O)C1CCN(C(c2cccs2)c2sc3nc(C)nn3c2O)CC1 (configuration not stated) do in these assays?
LEDGF integ inh: -2.4; core dimer inh: -2.8; UHRF1 MBD2 ctr: 9.6; TDP2 absorb: 7.2; MBD2 inh: 19.4*; UHRF1 ctr MBD2: 1.4; MBD2 DBD conf: 1.6

Results for COc1cc(NC(=O)c2ccc(OC)c([N+](=O)[O-])c2)ccc1NC(=O)c1ccco1 ?
LEDGF integ inh: 0.7; core dimer inh: 1.5; UHRF1 MBD2 ctr: -2.9; TDP2 absorb: 9.2; MBD2 inh: 18.4*; UHRF1 ctr MBD2: 8.1; MBD2 DBD conf: 1.9

How did CC(C)Oc1ccc(C(CCNCc2ccc(O)cc2)c2ccccc2)cc1 (configuration not stated) do in these assays?
LEDGF integ inh: -3.4; UHRF1 MBD2 ctr: -2.2; TDP2 absorb: -12.6; MBD2 inh: 65.2*; UHRF1 ctr MBD2: 3.3; MBD2 DBD conf: 5.5

How did Cc1ccc(C(=O)N/C(=C\c2ccccc2)C(=O)NCc2ccncc2)cc1 do in these assays?
LEDGF integ inh: 1.9; core dimer inh: -4.0; UHRF1 MBD2 ctr: 3.3; TDP2 absorb: -5.6; MBD2 inh: 2.2

What do the screens show for `COc1ccc(/C=C\c2nc(O)c([N+](=O)[O-])c(=O)[nH]2)cc1O`?
LEDGF integ inh: 1.4; core dimer inh: 8.5; UHRF1 MBD2 ctr: -5.1; TDP2 absorb: 0.6; MBD2 inh: 39.1*; UHRF1 ctr MBD2: 11.8; MBD2 DBD conf: -1.6

How did COc1ccc(N(C(=O)c2snc(C(N)=O)c2N)C(C(=O)NC2CCCCC2)c2ccc(F)cc2)c(OC)c1 (configuration not stated) do in these assays?
LEDGF integ inh: 0.2; core dimer inh: 10.8; UHRF1 MBD2 ctr: 0.2; TDP2 absorb: 12.9; MBD2 inh: -5.3

How did O=C(NC1CC1)C1CCN(S(=O)(=O)c2ccc(Cl)c([N+](=O)[O-])c2)CC1 do in these assays?
LEDGF integ inh: -5.4; UHRF1 MBD2 ctr: 4.7; TDP2 absorb: 3.5; MBD2 inh: 34.5*; UHRF1 ctr MBD2: 7.4; MBD2 DBD conf: 2.6

How did O=C(NCc1ccccc1Cl)C1CCN(S(=O)(=O)N2CCCC2)CC1 do in these assays?
LEDGF integ inh: -3.9; core dimer inh: 3.3; UHRF1 MBD2 ctr: 4.2; TDP2 absorb: -9.4; MBD2 inh: 3.2

Results for COc1ccccc1OCC(O)CNCc1ccc2c(c1)OCO2 (configuration not stated) ?
LEDGF integ inh: -0.7; core dimer inh: -0.2; UHRF1 MBD2 ctr: 0.3; TDP2 absorb: 1.4; MBD2 inh: 17.7*; UHRF1 ctr MBD2: 8.0; MBD2 DBD conf: 4.8

What do the screens show for `O=C(NCCCN1CCCC1=O)Nc1ccc(Cl)cc1`?
LEDGF integ inh: 1.6; core dimer inh: -2.4; UHRF1 MBD2 ctr: 1.3; TDP2 absorb: -4.3; MBD2 inh: 13.9*; UHRF1 ctr MBD2: 4.9; MBD2 DBD conf: 3.1

How did CC(C)CN(C(=O)CSc1nc2ccccc2c(=O)[nH]1)c1c(N)n(CC(C)C)c(=O)[nH]c1=O do in these assays?
LEDGF integ inh: -1.5; UHRF1 MBD2 ctr: -1.5; TDP2 absorb: 2.0; MBD2 inh: 24.7*; UHRF1 ctr MBD2: 4.0; MBD2 DBD conf: 1.6

Results for COC(=O)C1C(c2ccccc2)C=CC(c2ccccc2)C1C(=O)O (configuration not stated) ?
LEDGF integ inh: 1.3; core dimer inh: 1.4; UHRF1 MBD2 ctr: 2.0; TDP2 absorb: 4.5; MBD2 inh: 43.8*; UHRF1 ctr MBD2: 8.0; MBD2 DBD conf: 2.8

Results for CCn1c(COc2ccc(=O)n(-c3ccccc3)n2)nnc1SCc1cccc(OC)c1 ?
LEDGF integ inh: -0.3; core dimer inh: 3.9; UHRF1 MBD2 ctr: 0.1; TDP2 absorb: 7.8; MBD2 inh: 1.4
